We go through 6 compounds from ChEMBL document CHEMBL1240482, “Synthesis and antiproliferative evaluation of certain indeno[1,2-c]quinoline derivatives. Part 2” (J Med Chem, 2010).

A short description of data set [1]: Cytotoxicity against human Detroit 551 cells after 48 hrs by MTT assay. The format is cell-based. The gist of the method: (§1)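 Cells grown in DMEM with 10% FBS at 37 °C and 5% CO2, seeded at 5 × 10^3 per well and allowed 24 h before drug. Serial dilutions from DMSO stocks applied for 48 h. MTT (2 mg/mL in PBS) added for 2 h, formazan dissolved in DMSO, absorbance read at 570 nm. GI50 interpolated by linear regression from at least three points in the 20-80% range; three independent experiments.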

Data set [2] is described as follows: Cytotoxicity against human BT-483 cells after 48 hrs by MTT assay. The format is functional. The conditions noted are these: BT-483, 48 h. The gist of the method: as §1
The nature of data set [3]: Cytotoxicity against human SKHep cells after 48 hrs by MTT assay. The format is functional. In outline:
as §1

In the next data set the test system is Nucleic Acid. In words: Binding affinity to pBR322. The conditions noted are these: Escherichia coli. The format is nucleic-acid assay.
Data set [4] has as its system Detroit 551. In words: Selectivity index, ratio of IC50 for human Detroit 551 cells to IC50 for human PC3 cells. The format is functional.
Data set [5] has as its system Detroit 551. In words: Selectivity index, ratio of IC50 for human Detroit 551 cells to IC50 for human A549 cells. The format is functional.
A short description of data set [6]: Inhibition of human topoisomerase 2 assessed as decrease in pBR322 mobility on agarose gel by electrophoresis. In outline: (§2)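 Enzyme preincubated with compound before DNA addition; reaction run 30 min at 37 °C and stopped with SDS. Products resolved on 1% agarose, stained with ethidium bromide, quantified by densitometry.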
Data set [7] has as its system SAS. In words: Cytotoxicity against human SAS cells after 48 hrs by MTT assay. The format is functional. The gist of the method:
as §1
On the technique in general: Formazan colour is commonly taken as a measure of viable cells.

In data set [8] the target is T1, DNA topoisomerase 1 (Homo sapiens) (UniProt P11387).
T1 sequence (whole entry): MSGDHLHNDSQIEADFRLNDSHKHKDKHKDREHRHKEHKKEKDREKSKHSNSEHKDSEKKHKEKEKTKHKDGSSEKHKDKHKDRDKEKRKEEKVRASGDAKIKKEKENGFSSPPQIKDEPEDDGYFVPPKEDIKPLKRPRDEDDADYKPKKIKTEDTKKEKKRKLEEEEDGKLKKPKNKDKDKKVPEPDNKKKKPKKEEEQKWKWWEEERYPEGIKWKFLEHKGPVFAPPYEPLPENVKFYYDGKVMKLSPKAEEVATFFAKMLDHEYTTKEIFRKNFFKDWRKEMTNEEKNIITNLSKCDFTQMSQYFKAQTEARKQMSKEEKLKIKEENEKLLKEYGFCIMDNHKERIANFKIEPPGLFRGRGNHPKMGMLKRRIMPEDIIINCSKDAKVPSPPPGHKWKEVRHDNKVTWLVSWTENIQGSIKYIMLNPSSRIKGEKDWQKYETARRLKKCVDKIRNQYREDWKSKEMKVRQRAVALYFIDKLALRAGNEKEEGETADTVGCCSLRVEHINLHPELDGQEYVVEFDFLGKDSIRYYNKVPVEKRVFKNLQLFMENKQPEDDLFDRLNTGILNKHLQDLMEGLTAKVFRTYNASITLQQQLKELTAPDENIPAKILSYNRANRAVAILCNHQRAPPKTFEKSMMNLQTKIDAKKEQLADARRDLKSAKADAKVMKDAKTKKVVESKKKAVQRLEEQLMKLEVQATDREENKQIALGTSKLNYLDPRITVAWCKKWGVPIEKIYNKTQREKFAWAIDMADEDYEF
In words: Inhibition of human topoisomerase 1 assessed as decrease in pBR322 mobility on agarose gel at 10 uM by electrophoresis. The gist of the method:
as §2

For the next data set, the species on record is Homo sapiens. In words: Inhibition of human topoisomerase 2 assessed as decrease in pBR322 mobility on agarose gel at 10 uM by electrophoresis. The gist of the method: as §2
Data set [9] concerns HeLa. In words: Selectivity index, ratio of IC50 for human Detroit 551 cells to IC50 for human HeLa cells. The format is functional.
Data set [10] deals with Detroit 551. In words: Selectivity index, ratio of IC50 for human Detroit 551 cells to IC50 for human SKHep cells. The format is functional.
The next data set relates to A549. In words: Cytotoxicity against human A549 cells after 48 hrs by MTT assay. The format is functional. The conditions noted are these: A549, 48 h. The gist of the method: as §1
In another data set the target is T2, DNA topoisomerase 1 (Homo sapiens, UniProt P11387).
T2 sequence (P11387 whole entry): T1 sequence (whole entry)
In words: Inhibition of human topoisomerase 1 assessed as decrease in pBR322 mobility on agarose gel by electrophoresis. In outline: as §2

The next data set has as its system PC-3. In words: Cytotoxicity against human PC3 cells after 48 hrs by MTT assay. The format is functional. The conditions noted are these: PC-3, 48 h. The gist of the method: as §1
The test system of data set [11] is HeLa. In words: Cytotoxicity against human HeLa cells after 48 hrs by MTT assay. The format is functional. The gist of the method: as §1
The subject of data set [12] is Detroit 551. In words: Selectivity index, ratio of IC50 for human Detroit 551 cells to IC50 for human BT-483 cells. The format is functional.
For data set [13], the system named is SAS. In words: Selectivity index, ratio of IC50 for human Detroit 551 cells to IC50 for human SAS cells. The format is functional.

By IC50 is commonly meant the midpoint of a concentration-inhibition curve. In general, inhibition refers to the change of the read-out against control, counted positive when it falls.

The structures appear in SMILES notation. Calls of active or inactive are those of the source. No cut-off for these calls is given here.

`COc1ccc2c(c1)/C(=N\OCCN1CCCC1)c1c-2cnc2ccccc12`: the GI50 at 48 h in data set [1] turned out to be 6290 nM. Further, the GI50 in data set [2] turned out to be 3110 nM; in [3], 1510 nM; with SAS [7], 1190 nM; in the data set with A549, 1540 nM; in the data set on PC-3 it was 2320 nM; in the data set with HeLa [11] (read-out: GI50), 450 nM. Moreover, the GI50 in the data set on HeLa [11] (read-out: pGI50 (converted)) is 447 nM. In addition, the result in the data set on Nucleic Acid was Active. The RatioGI50 in the data set on Detroit 551 [4] is reported as 2.71; with Detroit 551 [5] it was 4.08; in the data set with HeLa [9], 13.98; in the data set with Detroit 551 [10], 4.17; with Detroit 551 [12], 2.02; in the data set with SAS [13], 5.29. The IC50 in data set [6] was 6500 nM; at DNA topoisomerase 1 it was 8200 nM. For the same compound, the values for the inhibition (in data set [8]; in the data set filed under Homo sapiens) were 67% and 80%, respectively.
Take `COc1ccc2c(c1)/C(=N\OCCN(C)C)c1c-2cnc2ccccc12`: the GI50 at 48 h in data set [1] worked out at 6850 nM. Moreover, the GI50 in [2] worked out at 3610 nM; in data set [3], 1200 nM; in the data set on SAS [7], 1140 nM; in the data set on A549, 1300 nM; with PC-3, 1890 nM; with HeLa [11] (read-out: GI50) it was 420 nM. Besides, the GI50 in the data set on HeLa [11] (read-out: pGI50 (converted)) was 417 nM. Besides, the result with Nucleic Acid was Active. For the same compound, the RatioGI50 in the data set with Detroit 551 [4] came to 3.62; in the data set with Detroit 551 [5] it was 5.27; with HeLa [9] it was 16.31; in the data set on Detroit 551 [10] it was 5.71; with Detroit 551 [12], 1.9; with SAS [13], 6.01. For the same compound, the IC50 stood at 6700 nM in [6] and 7200 nM on DNA topoisomerase 1. Moreover, the inhibition in data set [8] came out at 82%; in the data set listed under Homo sapiens, 75%.
Compound `COc1ccc2c(c1)/C(=N\OCCN(C)C)c1c-2c(O)nc2ccccc12` had a GI50 at 48 h in data set [1] of 9600 nM. Moreover, the GI50 in data set [2] is 4040 nM; in data set [3] it was 2560 nM; with SAS [7], 1100 nM; in the data set on A549, 1000 nM; in the data set with PC-3 it was 5340 nM; in the data set on HeLa [11] (read-out: GI50), 230 nM. The GI50 in the data set with HeLa [11] (read-out: pGI50 (converted)) is 229 nM. For the same compound, the result in the data set with Nucleic Acid was Active. The RatioGI50 is on record as 1.8 in the data set on Detroit 551 [4]; 9.6 with Detroit 551 [5]; 41.74 with HeLa [9]; 3.75 with Detroit 551 [10]; 2.38 with Detroit 551 [12]; 8.73 in the data set on SAS [13]. For the same compound, the IC50 in data set [6] was found to be 10200 nM; at DNA topoisomerase 1, 7400 nM. Further, the inhibition was determined as 73% in data set [8] and 46% in the data set listed under Homo sapiens.
On to `COc1ccc2c(c1)/C(=N\OCCN1CCCC1)c1c-2c(N2CCNCC2)nc2ccccc12`, for which, in [1], the GI50 at 48 h came to 1470 nM. Further, the GI50 was found to be 1430 nM in data set [2]; 680 nM in [3]; 2430 nM in the data set with SAS [7]; 500 nM in the data set with A549; 3370 nM with PC-3; 570 nM in the data set on HeLa [11] (read-out: GI50). In addition, the GI50 in the data set with HeLa [11] (read-out: pGI50 (converted)) is 575 nM. Further, the outcome with Nucleic Acid was Active. Moreover, the RatioGI50 was 0.44 with Detroit 551 [4]; 4.63 in the data set with Detroit 551 [5]; 2.58 with HeLa [9]; 2.16 in the data set on Detroit 551 [10]; 1.03 in the data set on Detroit 551 [12]; 0.6 in the data set with SAS [13]. Moreover, the IC50 in data set [6] turned out to be 6440 nM; on DNA topoisomerase 1, 12800 nM. The inhibition in data set [8] amounted to 48%; in the data set filed under Homo sapiens, 74%.
With `COc1ccc2c(c1)/C(=N\OCCN1CCCCC1)c1c-2cnc2ccccc12`, the GI50 at 48 h in data set [1] was determined as 6300 nM. Moreover, the GI50 in data set [2] worked out at 5170 nM; in data set [3], 5260 nM; with SAS [7], 7180 nM; in the data set on A549, 8480 nM; in the data set on PC-3 it was 6380 nM; in the data set with HeLa [11] (read-out: GI50), 2670 nM. For the same compound, the GI50 in the data set on HeLa [11] (read-out: pGI50 (converted)) is 2690 nM. In addition, the result in the data set with Nucleic Acid was Active. Moreover, the RatioGI50 is reported as 0.99 in the data set with Detroit 551 [4]; 0.74 in the data set with Detroit 551 [5]; 2.36 with HeLa [9]; 1.2 with Detroit 551 [10]; 1.22 in the data set on Detroit 551 [12]; 0.88 in the data set on SAS [13]. Moreover, the IC50 is 10000 nM in [6] and 16500 nM on DNA topoisomerase 1. Besides, the inhibition in [8] came to 28%; in the data set filed under Homo sapiens, 50%.
The compound `COc1ccc2c(c1)/C(=N\OCCCN(C)C)c1c-2c(N2CCNCC2)nc2ccccc12` came in with a GI50 at 48 h in [1] of 2770 nM. Moreover, the GI50 in [2] was 1370 nM; in the data set with HeLa [11] (read-out: pGI50 (converted)), 372 nM. Moreover, the result in the data set with Nucleic Acid was Active. The RatioGI50 in the data set with Detroit 551 [4] worked out at 0.52; in the data set on Detroit 551 [5], 7.29; in the data set on HeLa [9], 7.49; with Detroit 551 [10] it was 0.94; in the data set on Detroit 551 [12], 2.02; with SAS [13] it was 0.56. The IC50 amounted to 4050 nM in data set [6] and 6600 nM on DNA topoisomerase 1. Besides, the inhibition turned out to be 70% in data set [8] and 88% in the data set listed under Homo sapiens.
